Data taken from PubChem BioAssay AID2692 (The Scripps Research Institute Molecular Screening Center, 2010).
Activity calls are given as the source filed them. No rule for the calls is given here.

These molecules were tested on transient receptor potential cation channel subfamily N member 1 (TRPN1/NompC), zebrafish (assay: zebrafish TRPN1 channel activation, late-stage follow-up, selectivity assay for TRPML3 selective agonist project, whole-cell patch clamp, HEK293 (AID 2692)). Details: at 10 µM.
Procedure, shortened: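 Test system – HEK293 cells expressing the TRPN1 ion channel · Medium – NaCl bath with 100 µM 2-APB, CsCl/BAPTA pipette · Schedule – 10 ms steps, holding potential +10 mV · Measured by – whole-cell patch clamp, 20 mV steps −200 to +100 mV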
In the case of `CC1CCN(S(=O)(=O)c2ccc(C(C)C)cc2)CC1`, the current density at -80 mV is reported as -0.003 nA/pF (inactive).
In the case of `Cc1ccc(S(=O)(=O)n2nccc2-c2c(-c3ccc(Cl)cc3)noc2C)cc1`, the current density at -80 mV is reported as -0.004 nA/pF (inactive).
`CCOc1ccc(S(=O)(=O)N2CCCCCC2)c2ccccc12` was tested, and the current density at -80 mV was -0.003 nA/pF (inactive).
